We go through 37 compounds from ChEMBL document CHEMBL4431355, “Design and synthesis of benzylpiperidine inhibitors targeting the menin-MLL1 interface” (Bioorg Med Chem Lett, 2016).

What is called IC50 is the concentration that inhibits the measured activity by half. For orientation: inhibition means the relative decrease from the control value, in per cent.

Test [1] has as its target Menin/Histone-lysine N-methyltransferase MLL (Homo sapiens, UniProt O00255). The experiment in a line: Inhibition of human recombinant full length menin/MLL1 (unknown origin) interaction using Ac-SRWRFPARPGTGRR-Ahx-Ahx-K-FAM as substrate after 15 mins by fluorescence polarization binding assay. Format: protein assay. In general terms: In fluorescence polarisation assays a small probe gives low polarisation when free and higher when bound to something large.

Test [2] relates to K562. The test can be described thus: Antiproliferative activity against human K562 cells after 7 days by MTS assay. As to conditions: K562, 168 h. It counts as functional, cell-based. The procedure, abridged: (§1)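 Cells exposed to compounds for 7 days in a proliferation assay. IC50 is given as mean ± SD of triplicate determinations. K562 cells were tested up to 20 μM.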
On the technique in general: Tetrazolium assays rely on reduction of a dye to a coloured formazan, in cell work by metabolically active cells.

In test [3] the test system is MV4-11. The experiment in a line: Antiproliferative activity against human MV4-11 cells expressing MLL-AF4 after 7 days by MTS assay. Format: functional, cell-based. Conditions: for IC50: MV4-11, 168 h. Put shortly:
as §1

Test [4] deals with T1, Menin/Histone-lysine N-methyltransferase MLL (Homo sapiens) (UniProt O00255+Q03164). The test can be described thus: Inhibition of human recombinant full length menin/MLL1 (unknown origin) interaction using Ac-SRWRFPARPGTGRR-Ahx-Ahx-K-FAM as substrate at 20 uM after 15 mins by fluorescence polarization binding assay. It counts as protein assay.
For test [5], the target named is T1, Menin/Histone-lysine N-methyltransferase MLL (Homo sapiens). The test can be described thus: Inhibition of menin/MLL1 interaction in human MV4-11 cells assessed as reduction in HOXA9 mRNA level at 10 uM after 6 days by qRT-PCR analysis relative to control. Format: cell-based. Put shortly: (§2)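 MV-4-11 cells incubated with compound for 6 days. HOXA9 expression measured by quantitative real-time PCR, normalized to β-actin and expressed relative to DMSO-treated cells. Triplicate means ± SD; experiment repeated 3 times.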

For test [6] the target is unchanged. The test can be described thus: Inhibition of menin/MLL1 interaction in human MV4-11 cells assessed as reduction in HOXA9 mRNA level after 6 days by qRT-PCR analysis. It counts as cell-based. Put shortly: as §2
(In general: Quantitative PCR measures a nucleic acid by following its amplification.)

Menin/Histone-lysine N-methyltransferase MLL, sequence (O00255 whole entry): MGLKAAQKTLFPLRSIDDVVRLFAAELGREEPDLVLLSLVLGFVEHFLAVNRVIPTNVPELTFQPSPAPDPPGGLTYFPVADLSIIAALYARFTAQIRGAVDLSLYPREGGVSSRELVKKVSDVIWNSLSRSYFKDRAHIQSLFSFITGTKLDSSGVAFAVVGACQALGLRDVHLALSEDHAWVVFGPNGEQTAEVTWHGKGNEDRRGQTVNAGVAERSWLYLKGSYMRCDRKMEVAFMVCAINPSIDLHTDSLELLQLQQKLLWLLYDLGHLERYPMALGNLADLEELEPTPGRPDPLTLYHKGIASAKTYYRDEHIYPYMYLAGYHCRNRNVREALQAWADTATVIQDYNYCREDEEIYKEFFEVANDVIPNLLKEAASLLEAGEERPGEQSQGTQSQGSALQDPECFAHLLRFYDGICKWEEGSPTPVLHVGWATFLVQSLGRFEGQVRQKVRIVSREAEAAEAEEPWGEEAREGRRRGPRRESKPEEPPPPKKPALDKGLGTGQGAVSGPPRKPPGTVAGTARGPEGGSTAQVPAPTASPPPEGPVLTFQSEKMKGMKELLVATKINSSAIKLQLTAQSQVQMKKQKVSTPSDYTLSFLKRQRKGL
Menin/Histone-lysine N-methyltransferase MLL, sequence (Q03164 1-2718 partner limits assumed): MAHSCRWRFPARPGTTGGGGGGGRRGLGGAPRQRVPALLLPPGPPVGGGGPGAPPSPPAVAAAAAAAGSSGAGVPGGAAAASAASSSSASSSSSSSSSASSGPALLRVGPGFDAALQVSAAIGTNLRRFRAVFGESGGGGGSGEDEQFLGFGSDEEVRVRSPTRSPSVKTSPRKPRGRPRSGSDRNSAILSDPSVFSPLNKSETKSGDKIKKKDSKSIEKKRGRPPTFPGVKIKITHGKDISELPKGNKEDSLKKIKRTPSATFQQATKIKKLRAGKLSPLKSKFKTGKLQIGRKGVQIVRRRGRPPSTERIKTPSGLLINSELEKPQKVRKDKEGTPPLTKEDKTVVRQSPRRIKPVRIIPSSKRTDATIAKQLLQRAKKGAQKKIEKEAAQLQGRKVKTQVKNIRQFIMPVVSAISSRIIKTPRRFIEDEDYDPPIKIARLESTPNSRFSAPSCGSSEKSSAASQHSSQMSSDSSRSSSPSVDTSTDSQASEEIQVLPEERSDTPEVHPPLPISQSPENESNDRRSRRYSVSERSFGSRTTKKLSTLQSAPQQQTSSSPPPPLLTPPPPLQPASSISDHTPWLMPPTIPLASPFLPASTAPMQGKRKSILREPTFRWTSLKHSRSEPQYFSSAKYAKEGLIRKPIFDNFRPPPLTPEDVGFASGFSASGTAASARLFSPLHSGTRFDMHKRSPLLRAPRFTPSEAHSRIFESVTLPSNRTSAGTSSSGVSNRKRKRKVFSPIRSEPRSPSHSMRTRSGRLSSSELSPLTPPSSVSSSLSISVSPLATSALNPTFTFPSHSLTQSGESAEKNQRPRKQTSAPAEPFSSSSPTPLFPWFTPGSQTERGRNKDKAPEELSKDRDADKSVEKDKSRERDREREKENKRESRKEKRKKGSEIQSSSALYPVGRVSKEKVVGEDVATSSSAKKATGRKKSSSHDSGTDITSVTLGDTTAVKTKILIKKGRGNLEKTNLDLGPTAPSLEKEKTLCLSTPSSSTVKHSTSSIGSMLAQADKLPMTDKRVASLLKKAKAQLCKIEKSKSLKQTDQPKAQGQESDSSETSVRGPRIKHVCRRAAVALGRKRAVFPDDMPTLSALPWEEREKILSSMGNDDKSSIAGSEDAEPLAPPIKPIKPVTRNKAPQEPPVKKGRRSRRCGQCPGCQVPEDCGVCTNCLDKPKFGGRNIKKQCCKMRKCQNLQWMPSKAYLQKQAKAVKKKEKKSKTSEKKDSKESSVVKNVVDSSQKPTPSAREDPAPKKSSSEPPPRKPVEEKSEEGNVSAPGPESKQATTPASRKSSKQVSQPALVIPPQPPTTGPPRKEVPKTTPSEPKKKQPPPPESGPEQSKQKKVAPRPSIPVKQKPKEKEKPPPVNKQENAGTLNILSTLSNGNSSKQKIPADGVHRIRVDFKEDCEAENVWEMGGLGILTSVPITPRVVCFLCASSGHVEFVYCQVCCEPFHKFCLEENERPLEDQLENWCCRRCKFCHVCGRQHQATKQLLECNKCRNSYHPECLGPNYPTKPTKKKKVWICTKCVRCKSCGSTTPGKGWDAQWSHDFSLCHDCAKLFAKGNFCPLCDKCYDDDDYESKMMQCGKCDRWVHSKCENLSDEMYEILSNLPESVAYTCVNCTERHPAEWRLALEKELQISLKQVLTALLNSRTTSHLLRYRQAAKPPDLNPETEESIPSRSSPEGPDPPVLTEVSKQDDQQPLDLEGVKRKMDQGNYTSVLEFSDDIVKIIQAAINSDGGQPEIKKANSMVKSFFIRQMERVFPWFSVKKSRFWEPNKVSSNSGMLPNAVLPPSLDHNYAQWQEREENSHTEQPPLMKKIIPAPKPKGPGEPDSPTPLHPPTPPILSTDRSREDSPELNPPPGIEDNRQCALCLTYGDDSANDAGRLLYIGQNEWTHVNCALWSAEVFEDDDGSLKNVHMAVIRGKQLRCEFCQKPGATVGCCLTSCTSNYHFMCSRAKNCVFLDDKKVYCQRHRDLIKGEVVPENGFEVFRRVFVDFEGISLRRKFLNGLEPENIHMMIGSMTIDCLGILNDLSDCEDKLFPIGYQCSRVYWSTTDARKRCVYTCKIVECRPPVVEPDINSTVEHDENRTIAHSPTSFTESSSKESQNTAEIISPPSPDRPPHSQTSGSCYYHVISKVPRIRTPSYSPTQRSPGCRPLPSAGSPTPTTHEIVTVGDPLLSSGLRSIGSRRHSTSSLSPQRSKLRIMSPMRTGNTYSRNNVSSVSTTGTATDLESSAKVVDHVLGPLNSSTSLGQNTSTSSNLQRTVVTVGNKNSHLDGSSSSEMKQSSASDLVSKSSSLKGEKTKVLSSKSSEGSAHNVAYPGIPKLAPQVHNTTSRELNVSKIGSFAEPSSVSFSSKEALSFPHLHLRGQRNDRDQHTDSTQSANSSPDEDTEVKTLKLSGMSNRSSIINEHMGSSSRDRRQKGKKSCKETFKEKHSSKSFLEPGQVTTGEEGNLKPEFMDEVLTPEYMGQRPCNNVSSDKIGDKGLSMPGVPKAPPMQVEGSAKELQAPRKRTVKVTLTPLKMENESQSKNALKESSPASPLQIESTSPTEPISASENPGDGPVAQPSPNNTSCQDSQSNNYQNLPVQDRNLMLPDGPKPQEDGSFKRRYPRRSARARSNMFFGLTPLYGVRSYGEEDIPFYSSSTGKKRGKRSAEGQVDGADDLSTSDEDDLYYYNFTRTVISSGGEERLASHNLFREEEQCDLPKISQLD
Menin/Histone-lysine N-methyltransferase MLL, sequence (Q03164 2719-3969 partner limits assumed): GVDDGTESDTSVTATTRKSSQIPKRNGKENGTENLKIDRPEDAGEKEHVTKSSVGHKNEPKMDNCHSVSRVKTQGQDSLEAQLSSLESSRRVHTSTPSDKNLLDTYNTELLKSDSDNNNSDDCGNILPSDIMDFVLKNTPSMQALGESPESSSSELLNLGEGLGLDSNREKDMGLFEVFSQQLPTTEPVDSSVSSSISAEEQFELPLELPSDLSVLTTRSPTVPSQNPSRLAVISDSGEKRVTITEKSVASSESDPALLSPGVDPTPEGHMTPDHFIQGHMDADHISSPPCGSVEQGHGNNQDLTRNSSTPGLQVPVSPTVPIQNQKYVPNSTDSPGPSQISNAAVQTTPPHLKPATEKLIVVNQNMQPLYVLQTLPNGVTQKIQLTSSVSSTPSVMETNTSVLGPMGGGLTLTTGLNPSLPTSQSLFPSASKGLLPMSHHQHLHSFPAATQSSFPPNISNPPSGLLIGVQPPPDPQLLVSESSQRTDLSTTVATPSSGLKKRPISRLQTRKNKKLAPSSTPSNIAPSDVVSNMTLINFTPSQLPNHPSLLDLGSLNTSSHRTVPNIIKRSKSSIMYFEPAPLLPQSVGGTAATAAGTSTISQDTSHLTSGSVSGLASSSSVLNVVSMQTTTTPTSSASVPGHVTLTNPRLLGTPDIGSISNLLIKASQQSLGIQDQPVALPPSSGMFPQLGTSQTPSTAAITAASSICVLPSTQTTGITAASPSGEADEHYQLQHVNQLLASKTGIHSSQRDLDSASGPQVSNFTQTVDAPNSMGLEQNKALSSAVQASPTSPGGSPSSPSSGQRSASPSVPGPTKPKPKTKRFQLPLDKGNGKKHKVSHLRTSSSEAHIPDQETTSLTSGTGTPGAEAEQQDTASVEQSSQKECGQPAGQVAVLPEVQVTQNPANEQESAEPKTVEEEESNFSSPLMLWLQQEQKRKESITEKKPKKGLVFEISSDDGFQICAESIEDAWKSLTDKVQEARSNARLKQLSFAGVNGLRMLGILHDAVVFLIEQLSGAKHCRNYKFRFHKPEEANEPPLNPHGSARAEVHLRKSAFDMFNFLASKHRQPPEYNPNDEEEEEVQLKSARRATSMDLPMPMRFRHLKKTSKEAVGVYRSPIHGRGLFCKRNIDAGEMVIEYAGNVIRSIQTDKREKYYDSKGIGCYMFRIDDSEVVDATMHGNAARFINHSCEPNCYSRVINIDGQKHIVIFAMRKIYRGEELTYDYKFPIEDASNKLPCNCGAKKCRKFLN
T1 sequence (O00255 whole entry): as the sequence (O00255 whole entry) above
T1 sequence (Q03164 1-2718 partner limits assumed): as the sequence (Q03164 1-2718 partner limits assumed) above
T1 sequence (Q03164 2719-3969 partner limits assumed): as the sequence (Q03164 2719-3969 partner limits assumed) above

For the compound `FC(F)(F)Cc1cc2c(NC3CCN(Cc4ccncc4)CC3)ncnc2s1`, the IC50 in test [1] stood at 2.7 µM.
Consider `Fc1ccc(CN2CCC(Nc3ncnc4sc(CC(F)(F)F)cc34)CC2)cc1`, for which the IC50 in test [1] is 2 µM; in test [2], greater than 20 µM; in test [3], 6.32 µM.
As for `FC(F)(F)Cc1cc2c(NC3CCN(Cc4ccc5ccccc5c4)CC3)ncnc2s1`, the inhibition in test [4] came out at 15.6%.
Regarding `Cc1cccc(CN2CCC(CNc3ncnc4sc(CC(F)(F)F)cc34)CC2)c1`, the IC50 in test [1] was 3.8 µM.
The same measure, in the same setting: the result for `CN(C)CCCOc1cccc(CN2CCC(Nc3ncnc4sc(CC(F)(F)F)cc34)CC2)c1` reads 7.35 µM.
As to `NCCOc1cccc(CN2CCC(Nc3ncnc4sc(CC(F)(F)F)cc34)CC2)c1`, the IC50 is 1.22 µM in test [1], greater than 20 µM in test [2] and 4.15 µM in test [3].
As for `FC(F)(F)Cc1cc2c(Nc3ccc(Cc4ccccc4)cc3)ncnc2s1`, the inhibition in test [4] was 2%.
Still for that read-out and setting: the result for `FC(F)(F)Cc1cc2c(NC3CCN(Cc4ccc(C(F)(F)F)cc4)CC3)ncnc2s1` reads -2.5%.
With `FC(F)(F)Cc1cc2c(NC3CCN(Cc4ccsc4)CC3)ncnc2s1`, the results for the inhibition in test [5] and in test [6] were 70% and “Dose-dependent effect”, respectively. In addition, the IC50 in test [1] is 0.22 µM; in test [2], greater than 20 µM; in test [3], 0.79 µM. The Activity entry in test [3] is “Dose-dependent effect”.
For the compound `Fc1ccc(CN2CCC(CNc3ncnc4sc(CC(F)(F)F)cc34)CC2)cc1`, the concentration for half-maximal inhibition (IC50) is 1.17 µM in test [1], greater than 20 µM in test [2] and 2.98 µM in test [3].
With `FC(F)(F)Cc1cc2c(NC3CCN(Cc4ccco4)CC3)ncnc2s1`, the IC50 in test [1] turned out to be 4.69 µM.
Consider `FC(F)(F)Cc1cc2c(NC3CCN(Cc4ccc(-c5ccccc5)cc4)CC3)ncnc2s1`, for which, in test [4], the inhibition came to 4.6%.
On to `COc1ccc(CN2CCC(Nc3ncnc4sc(CC(F)(F)F)cc34)CC2)cc1`, for which the IC50 in test [1] is 0.64 µM; in test [2], greater than 20 µM; in test [3], 2.42 µM.
For `CN(C)CCOc1cccc(CN2CCC(Nc3ncnc4sc(CC(F)(F)F)cc34)CC2)c1`, in that order: 0.78 µM, greater than 20 µM and 3.49 µM.
In the case of `CCCN1CCC(Nc2ncnc3sc(CC(F)(F)F)cc23)CC1`, in test [1], the concentration for half-maximal inhibition (IC50) was 5.67 µM.
For `FC(F)(F)Cc1cc2c(NC3CCN(CC4CC4)CC3)ncnc2s1`, the IC50 in test [1] is 0.77 µM; in test [2], greater than 20 µM; in test [3], 6.49 µM.
As for `N#Cc1ccc(NCCCN2CCN(c3ncnc4sc(CC(F)(F)F)cc34)CC2)cc1`, the IC50 in test [1] was 1.54 µM; in test [2] it was greater than 20 µM; in test [3], 2.69 µM.
Consider `O=[N+]([O-])c1cccc(CN2CCC(Nc3ncnc4sc(CC(F)(F)F)cc34)CC2)c1`, for which, in test [4], the inhibition came to 43%.
The same measure, in the same setting: with `N#Cc1ccc(CN2CCC(Nc3ncnc4sc(CC(F)(F)F)cc34)CC2)cc1` the figure was 25%.
As to `Nc1cccc(CN2CCC(Nc3ncnc4sc(CC(F)(F)F)cc34)CC2)c1`, in test [1], the IC50 is 1.26 µM.
Take `FC(F)(F)Cc1cc2c(NC3CCN(Cc4cccc5ccccc45)CC3)ncnc2s1`: the inhibition in test [4] stood at 2.4%.
On to `N#Cc1ccc(NCCN2CCN(c3ncnc4sc(CC(F)(F)F)cc34)CC2)cc1`, for which the IC50 in test [1] is greater than 20 µM.
`C#CCN1CCC(Nc2ncnc3sc(CC(F)(F)F)cc23)CC1`: the inhibition in test [4] worked out at 31.3%.
As to `FC(F)(F)Cc1cc2c(NC3CCN(Cc4ccccc4)CC3)ncnc2s1`, the IC50 in test [1] was 0.47 µM; in test [2] it was greater than 20 µM; in test [3] it was 1.02 µM. Besides, the Activity entry in test [3] was “Dose-dependent effect”.
For the compound `FC(F)(F)Cc1cc2c(NC3CCN(Cc4cccc(OC5CCNCC5)c4)CC3)ncnc2s1`, in test [1], the concentration for half-maximal inhibition (IC50) came to 13.4 µM.
Consider `N#Cc1ccc(CN2CCC(CNc3ncnc4sc(CC(F)(F)F)cc34)CC2)cc1`, for which, in test [4], the inhibition came to 33.4%.
For `CC1(C)CN=C(N2CCN(c3ncnc4sc(CC(F)(F)F)cc34)CC2)S1`, the results for the IC50 in test [2] and in test [3] were greater than 20 µM and 0.64 µM, respectively.
In the case of `FC(F)(F)Cc1cc2c(NCC3CCN(Cc4ccc(C(F)(F)F)cc4)CC3)ncnc2s1`, in test [4], the inhibition turned out to be 18.5%.
In the case of `N#Cc1ccc(OCCN2CCN(c3ncnc4sc(CC(F)(F)F)cc34)CC2)cc1`, the IC50 in test [1] was greater than 20 µM.
On to `N#Cc1ccc(OCCCN2CCN(c3ncnc4sc(CC(F)(F)F)cc34)CC2)cc1`, for which the figures for the IC50 in test [1], in test [2] and in test [3] were 0.43 µM, 9.12 µM and 1.02 µM, respectively. Besides, in test [3], the Activity entry was “Dose-dependent effect”.
As to `NCCCOc1cccc(CN2CCC(Nc3ncnc4sc(CC(F)(F)F)cc34)CC2)c1`, in test [6], the inhibition entry was “Dose-dependent effect”. In addition, the IC50 in test [1] is 0.67 µM; in test [2], greater than 20 µM; in test [3], 0.39 µM. In addition, in test [3], the Activity entry is “Dose-dependent effect”.
On to `CNCCCOc1cccc(CN2CCC(Nc3ncnc4sc(CC(F)(F)F)cc34)CC2)c1`, for which the IC50 in test [1] stood at 1.12 µM; in test [2], 9.51 µM; in test [3], 1.65 µM.
Turning to `FC(F)(F)Cc1cc2c(NC3CCNCC3)ncnc2s1`, the IC50 in test [1] is 32.8 µM.
Regarding `COc1ccc(CN2CCC(CNc3ncnc4sc(CC(F)(F)F)cc34)CC2)cc1`, the results for the IC50 in test [1], in test [2] and in test [3] were 1.07 µM, greater than 20 µM and 1.28 µM, respectively.
Regarding `FC(F)(F)Cc1cc2c(NC3CCN(CCc4ccccc4)CC3)ncnc2s1`, in test [1], the IC50 came to 1.8 µM.
On the same count and under the same terms, the result for `CN1CCC(Oc2cccc(CN3CCC(Nc4ncnc5sc(CC(F)(F)F)cc45)CC3)c2)CC1` reads 2.35 µM.
In the case of `FC(F)(F)Cc1cc2c(NCC3CCN(Cc4ccccc4)CC3)ncnc2s1`, the IC50 in test [1] is 2.24 µM; in test [2], greater than 20 µM; in test [3], 2.33 µM.
